Most compounds without a hit are left out; they make up all but 2.3% or so of the library.
TRPC4 inh – blocks the mouse TRPC4 cation channel; Q9QUQ5; HEK293 TRPC4beta/mu-opioid, DAMGO-evoked Fluo4 calcium flux; hits give low values; B-score at 10 µM; 300,000 compounds, 0.39% hits;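 active = B-score over 3 SD under the library average, no early fluorescence shift, positive overall ratio signal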
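material = TRPC4beta/mu-opioid receptor HEK293 cell line | probe or stimulus = sequential submaximal and maximal DAMGO stimulation | compound dosing = one concentration per compound | measured by = Fluo4 Ca2+ flux fluorescence | evaluation = integrated fluorescence ratio relative to baseline, converted to per-well B score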
TRPC6 inhibitor – mouse TRPC6 channel inhibition; 310,000 compounds, 1.1% hits; B-score at 10 µM; Q61143; AID 2553; HEK293-TRPC6, membrane potential dye, ACh-evoked depolarization; hits give low values;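 active = B-score under library mean minus 3 SD, initial fluorescence not abnormally high, positive integrated signal ratio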;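 also: B-score derived from integrated fluorescence ratio over the kinetic read; more negative B-score means stronger inhibition of depolarization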
TRPC4 agonist – opens the mouse TRPC4 cation channel. HEK293 TRPC4beta/mu-opioid, Fluo4 calcium fluorescence; hits give high values. 310,000 compounds, 0.49% hits. Q9QUQ5. B-score at 10 µM;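 active = B-score above 5 SD of library B-scores, and initial fluorescence ratio not above library mean plus 5 SD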;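 also: positive B-score marks a calcium rise read as TRPC4 activation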
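Assay system: HEK293 stable line with TRPC4beta plus mu-opioid receptor; schedule: 45 min room-temperature Fluo4 loading, 110 s read; technique: kinetic Fluo4 calcium fluorescence; evaluation: integrated baseline-normalised fluorescence ratio, converted to per-well B score; controls: buffer (low) and maximal DAMGO (high)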
TRPC6 activator – activates the mouse TRPC6 cation channel. Q61143. HEK293-TRPC6 membrane potential dye fluorescence; hits give high values. B-score at 10 µM. AID 2550. 310,000 compounds, 0.13% hits;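 active = B-score of the integrated fluorescence ratio above library mean plus 3 SD, and starting fluorescence ratio within library mean plus 5 SD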;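 also: higher score means more depolarization so channel activation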
TRPC4 PAM – allosteric potentiators of mouse TRPC4 channel; HEK293 TRPC4beta/mu-opioid, DAMGO EC20, Fluo-4 Ca2+ flux; hits give high values; AID 2227; Q9QUQ5; 310,000 compounds, 0.42% hits; B-score at 10 µM;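 active = B-score of calcium response area above 5 SD of library B-scores, with initial fluorescence ratio within 5 SD of library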;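 also: B-score of integrated fluorescence ratio over time as area under calcium response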
Active calls of the source: *.

For O=S(=O)(/C=C/c1cccc(Br)c1)N1CCOCC1 the results were TRPC4 inh inactive, TRPC6 inhibitor inactive, TRPC4 agonist inactive, TRPC6 activator inactive and TRPC4 PAM inactive.
For COc1cccc(OCc2cc(C(=O)N3CCC(c4ccncc4)CC3)no2)c1 the results were TRPC4 inh inactive, TRPC6 inhibitor inactive, TRPC4 agonist inactive, TRPC6 activator inactive and TRPC4 PAM inactive.
CCN(CC)C(=O)C1CCCN(Cc2cccc(Oc3ccccc3)c2)C1 (stereo not given) was read as TRPC4 inh -7*, TRPC6 inhibitor inactive, TRPC4 agonist inactive, TRPC6 activator inactive and TRPC4 PAM inactive.
CCOc1ccc(S(=O)(=O)Nc2cccc(C(=O)NCC(c3ccco3)N(C)C)c2)cc1 (stereo not given) was read as TRPC4 inh inactive, TRPC6 inhibitor inactive, TRPC4 agonist inactive, TRPC6 activator inactive and TRPC4 PAM inactive.
For Cc1csc(C(=O)O)c1NC(=O)c1cccc([N+](=O)[O-])c1 the results were TRPC4 inh inactive, TRPC6 inhibitor inactive, TRPC4 agonist inactive, TRPC6 activator inactive and TRPC4 PAM inactive.
Cc1cc(NC(=O)c2cc3cccc([N+](=O)[O-])c3[nH]2)ccc1F was read as TRPC4 inh inactive, TRPC6 inhibitor inactive, TRPC4 agonist inactive, TRPC6 activator inactive and TRPC4 PAM inactive.
For CCCOc1ccc(N2C(=O)CC(N(CCc3ccccc3)C(=O)c3ccccc3)C2=O)cc1 (stereo not given) the results were TRPC4 inh inactive, TRPC6 inhibitor inactive, TRPC4 agonist inactive, TRPC6 activator inactive and TRPC4 PAM inactive.
Screening O=S(=O)(NCc1ccccn1)c1ccc2ccccc2c1 returned TRPC4 inh inactive, TRPC6 inhibitor inactive, TRPC4 agonist inactive, TRPC6 activator inactive and TRPC4 PAM inactive.
For O=c1c2c(-c3ccccc3)csc2ncn1/N=C/c1cccc([N+](=O)[O-])c1O the results were TRPC4 inh -8*, TRPC6 inhibitor inactive, TRPC4 agonist 68*, TRPC6 activator inactive and TRPC4 PAM inactive.
For CN(C)CCNc1c2c(nc3nnnn13)CCCC2 the results were TRPC4 inh inactive, TRPC6 inhibitor inactive, TRPC4 agonist 44*, TRPC6 activator inactive and TRPC4 PAM inactive.
Screening CCCCN(C)CCCNC(=O)CN1N=C(c2ccc(Cl)cc2)CCC1=O returned TRPC4 inh inactive, TRPC6 inhibitor inactive, TRPC4 agonist 102*, TRPC6 activator inactive and TRPC4 PAM 12*.
`CSCCC(NS(=O)(=O)c1ccc2c(c1)oc(=O)n2C)C(=O)NC1CCCCC1` (stereo not given) gave TRPC4 inh inactive, TRPC6 inhibitor inactive, TRPC4 agonist inactive, TRPC6 activator inactive and TRPC4 PAM inactive.
For CCOc1ccccc1NC(=O)CSc1nc2ccccc2c(=O)n1CC1CCCO1 (stereo not given) the results were TRPC4 inh -6*, TRPC6 inhibitor inactive, TRPC4 agonist inactive, TRPC6 activator inactive and TRPC4 PAM inactive.
`CC1CCCCC1NC(=O)c1cc2ccccc2o1` (stereo not given) gave TRPC4 inh inactive, TRPC6 inhibitor inactive, TRPC4 agonist inactive, TRPC6 activator inactive and TRPC4 PAM 30*.
Cc1cc(Cl)c2oc(C(=O)N(C)Cc3nccn3C)c(C)c2c1 was read as TRPC4 inh -7*, TRPC6 inhibitor inactive, TRPC4 agonist inactive, TRPC6 activator inactive and TRPC4 PAM inactive.
Cc1c(CCOC(=O)c2cccc([N+](=O)[O-])c2)sc[n+]1CC(=O)c1ccccc1 was read as TRPC4 inh -6*, TRPC6 inhibitor inactive, TRPC4 agonist inactive, TRPC6 activator inactive and TRPC4 PAM inactive.
`Cc1ccc(C2N(c3ccc(Cl)c(Cl)c3)C(=O)C3CCCN32)o1` (stereo not given) gave TRPC4 inh inactive, TRPC6 inhibitor inactive, TRPC4 agonist 122*, TRPC6 activator inactive and TRPC4 PAM 15*.
CC(C)=CCN1CCN(Cc2cccc3nonc23)CC1CCO (stereo not given) was read as TRPC4 inh -5*, TRPC6 inhibitor inactive, TRPC4 agonist inactive, TRPC6 activator inactive and TRPC4 PAM inactive.
`Cc1cc(C)cc(C(=O)NC(CC(N)=O)c2ccc(N3CCCCCC3)c([N+](=O)[O-])c2)c1` (stereo not given) gave TRPC4 inh inactive, TRPC6 inhibitor inactive, TRPC4 agonist inactive, TRPC6 activator inactive and TRPC4 PAM inactive.
CC(C)c1ccc(NC(=S)N(C)CCc2ccccn2)cc1 was read as TRPC4 inh inactive, TRPC6 inhibitor inactive, TRPC4 agonist 107*, TRPC6 activator inactive and TRPC4 PAM inactive.
Screening Nc1nc(NCc2ccco2)nc(N2CCN(Cc3ccccc3)CC2)c1[N+](=O)[O-] returned TRPC4 inh inactive, TRPC6 inhibitor inactive, TRPC4 agonist inactive, TRPC6 activator inactive and TRPC4 PAM inactive.
For Cc1nn(C)c(C)c1CCC(=O)N1CCCC(N2CCN(c3ccc(F)cc3)CC2)C1 (stereo not given) the results were TRPC4 inh inactive, TRPC6 inhibitor inactive, TRPC4 agonist inactive, TRPC6 activator inactive and TRPC4 PAM inactive.
COc1ccc(NC(=O)c2c[nH]n3c(=O)cc(C4CCN(C(=O)OC(C)(C)C)CC4)nc23)cc1Cl was read as TRPC4 inh -7*, TRPC6 inhibitor inactive, TRPC4 agonist inactive, TRPC6 activator inactive and TRPC4 PAM inactive.
For O=C1[C@@H]2CSCN2C(=O)CN1Cc1c(F)cccc1Cl the results were TRPC4 inh inactive, TRPC6 inhibitor inactive, TRPC4 agonist inactive, TRPC6 activator inactive and TRPC4 PAM inactive.
`CCOc1cc(/C=N/NC(=O)CCc2n[nH]c(=O)[nH]c2=O)ccc1O` gave TRPC4 inh inactive, TRPC6 inhibitor inactive, TRPC4 agonist inactive, TRPC6 activator inactive and TRPC4 PAM inactive.
Screening CCn1c(SCC(=O)Nc2ccccc2)nc2ccccc2c1=O returned TRPC4 inh -5*, TRPC6 inhibitor inactive, TRPC4 agonist inactive, TRPC6 activator inactive and TRPC4 PAM inactive.
For Cc1ccc(-c2cc(-c3n[nH]c(=S)n3C)c3ccccc3n2)cc1 the results were TRPC4 inh inactive, TRPC6 inhibitor inactive, TRPC4 agonist inactive, TRPC6 activator inactive and TRPC4 PAM 12*.
Screening Cc1ccc(-c2n[nH]c(=O)c3ccccc23)cc1S(=O)(=O)Nc1ccccc1 returned TRPC4 inh inactive, TRPC6 inhibitor inactive, TRPC4 agonist inactive, TRPC6 activator inactive and TRPC4 PAM 12*.
For Cc1nn(-c2ccccc2)c(Cl)c1CN(C(=O)CCl)c1cccc2ccccc12 the results were TRPC4 inh -7*, TRPC6 inhibitor inactive, TRPC4 agonist inactive, TRPC6 activator inactive and TRPC4 PAM inactive.
CN(CCc1ccccn1)C(=S)Nc1cccc(S(=O)(=O)N(C)C)c1 was read as TRPC4 inh inactive, TRPC6 inhibitor inactive, TRPC4 agonist 101*, TRPC6 activator inactive and TRPC4 PAM inactive.
For O=C(Cc1ccccc1F)NC1CCCN(Cc2ccc(Cl)cc2)C1 (stereo not given) the results were TRPC4 inh inactive, TRPC6 inhibitor inactive, TRPC4 agonist 44*, TRPC6 activator inactive and TRPC4 PAM inactive.

Assay outcomes (PubChem BioAssay)
